Data from ChEMBL document CHEMBL4190310, “Identification of 3,4-dihydro-2H-thiochromene 1,1-dioxide derivatives with a phenoxyethylamine group as highly potent and selective α1D adrenoceptor antagonists” (Eur J Med Chem, 2017).

Legend:
[1] = biological target: T1, Alpha-1D adrenergic receptor (Homo sapiens, UniProt P25100); experiment: Displacement of 7-methoxy-[3H]-prazosin from human alpha1D-adrenoreceptor expressed in CHOK1 cell membranes after 60 mins by TopCount liquid scintillation counting method
T1 sequence (P25100 whole entry): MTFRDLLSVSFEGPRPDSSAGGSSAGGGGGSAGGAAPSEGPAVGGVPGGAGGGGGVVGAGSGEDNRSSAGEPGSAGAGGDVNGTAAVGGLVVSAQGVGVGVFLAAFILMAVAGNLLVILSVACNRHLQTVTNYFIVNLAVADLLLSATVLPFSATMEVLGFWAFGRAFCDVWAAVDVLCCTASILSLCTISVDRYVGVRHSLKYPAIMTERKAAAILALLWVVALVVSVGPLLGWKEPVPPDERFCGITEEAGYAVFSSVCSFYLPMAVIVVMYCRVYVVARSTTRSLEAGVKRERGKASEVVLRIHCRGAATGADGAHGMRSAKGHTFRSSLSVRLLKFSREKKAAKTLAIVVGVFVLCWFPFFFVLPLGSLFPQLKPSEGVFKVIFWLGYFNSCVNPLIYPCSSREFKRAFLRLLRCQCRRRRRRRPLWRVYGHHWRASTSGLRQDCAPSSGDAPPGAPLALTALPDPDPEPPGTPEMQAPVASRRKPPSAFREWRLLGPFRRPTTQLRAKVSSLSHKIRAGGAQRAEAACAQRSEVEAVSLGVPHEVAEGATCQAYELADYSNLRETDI
Outline: (§1)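 Membranes (10 µg protein per receptor subtype) incubated with 2.5 nmol/L 7-methoxy-[3H]-prazosin and test compound at 12 concentrations. Buffer: 50 mmol/L Tris-HCl pH 7.5, 10 mmol/L MgCl2, 5 mmol/L EDTA, 0.5% BSA. Incubated 60 min at room temperature, then filtered on GF/C and washed with Tris-HCl. Nonspecific binding set with 10 µmol/L phentolamine. IC50 from logistic regression; Ki = IC50/(1 + [ligand]/Kd).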

[2] = biological target: T2, Alpha-1B adrenergic receptor (Homo sapiens, UniProt P35368); experiment: Displacement of 7-methoxy-[3H]-prazosin from human alpha1B-adrenoreceptor expressed in CHOK1 cell membranes after 60 mins by TopCount liquid scintillation counting method; outline: as §1
T2 sequence (P35368 whole entry): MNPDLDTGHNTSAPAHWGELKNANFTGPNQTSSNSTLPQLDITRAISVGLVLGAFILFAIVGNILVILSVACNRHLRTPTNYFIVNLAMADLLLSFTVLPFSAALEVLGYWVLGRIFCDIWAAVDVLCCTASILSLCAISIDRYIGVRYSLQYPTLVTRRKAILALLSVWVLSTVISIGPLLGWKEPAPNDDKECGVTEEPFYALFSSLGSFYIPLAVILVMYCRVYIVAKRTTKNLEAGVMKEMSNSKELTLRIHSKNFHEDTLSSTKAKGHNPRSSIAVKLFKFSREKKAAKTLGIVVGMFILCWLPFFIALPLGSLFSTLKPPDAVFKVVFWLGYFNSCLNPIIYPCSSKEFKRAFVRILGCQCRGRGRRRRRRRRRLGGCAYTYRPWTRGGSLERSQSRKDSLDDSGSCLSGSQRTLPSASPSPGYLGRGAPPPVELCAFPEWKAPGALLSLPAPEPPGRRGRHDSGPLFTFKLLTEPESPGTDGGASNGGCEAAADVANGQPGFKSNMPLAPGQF

[3] = biological target: T3, Alpha-1A adrenergic receptor (Homo sapiens, UniProt P35348); experiment: Displacement of 7-methoxy-[3H]-prazosin from human alpha1A-adrenoreceptor expressed in CHOK1 cell membranes after 60 mins by TopCount liquid scintillation counting method; outline: as §1
T3 sequence (P35348 whole entry): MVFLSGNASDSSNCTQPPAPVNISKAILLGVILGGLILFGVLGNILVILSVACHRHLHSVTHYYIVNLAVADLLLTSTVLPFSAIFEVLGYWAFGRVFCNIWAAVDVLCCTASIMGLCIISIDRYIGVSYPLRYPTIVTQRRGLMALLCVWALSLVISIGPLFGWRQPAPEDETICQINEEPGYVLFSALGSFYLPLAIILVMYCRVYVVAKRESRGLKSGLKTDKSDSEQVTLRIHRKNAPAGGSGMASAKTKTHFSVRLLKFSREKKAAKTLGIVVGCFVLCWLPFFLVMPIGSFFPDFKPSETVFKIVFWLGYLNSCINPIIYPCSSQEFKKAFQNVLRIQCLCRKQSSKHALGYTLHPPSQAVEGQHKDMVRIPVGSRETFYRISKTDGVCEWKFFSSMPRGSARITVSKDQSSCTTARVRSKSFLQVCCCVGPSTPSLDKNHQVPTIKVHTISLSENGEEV

Homo sapiens [4] = species: Homo sapiens; experiment: Selectivity ratio of Ki for human alpha1A-adrenoreceptor to Ki for human alpha1D-adrenoreceptor
Homo sapiens [5] = species: Homo sapiens; experiment: Selectivity ratio of Ki for human alpha1B-adrenoreceptor to Ki for human alpha1D-adrenoreceptor
[6] = biological target: T4, Alpha-1D adrenergic receptor (Rattus norvegicus) (UniProt P23944); experiment: Antagonist activity at alpha1D-adrenoreceptor in Wistar rat bladder strips assessed as relaxation of PHE-induced contractile response after 30 mins; format: functional
T4 sequence (whole entry): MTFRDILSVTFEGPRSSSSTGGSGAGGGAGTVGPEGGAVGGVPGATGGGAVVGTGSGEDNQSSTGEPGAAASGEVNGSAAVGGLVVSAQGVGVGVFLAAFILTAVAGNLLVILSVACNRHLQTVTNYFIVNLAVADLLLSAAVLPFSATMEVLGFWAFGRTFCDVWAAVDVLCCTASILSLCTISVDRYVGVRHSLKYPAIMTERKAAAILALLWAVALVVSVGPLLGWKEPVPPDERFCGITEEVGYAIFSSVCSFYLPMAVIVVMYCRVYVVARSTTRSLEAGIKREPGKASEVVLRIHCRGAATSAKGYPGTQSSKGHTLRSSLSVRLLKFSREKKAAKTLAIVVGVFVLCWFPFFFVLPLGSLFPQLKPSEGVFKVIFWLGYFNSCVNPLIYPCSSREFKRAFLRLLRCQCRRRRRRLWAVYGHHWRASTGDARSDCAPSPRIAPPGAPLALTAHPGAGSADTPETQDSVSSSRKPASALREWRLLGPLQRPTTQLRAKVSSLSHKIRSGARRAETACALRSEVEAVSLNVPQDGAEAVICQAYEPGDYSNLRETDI

CYP3A4 = CYP3A4 (Homo sapiens, UniProt P08684); experiment: Inhibition of human microsomal CYP3A4 at 10 uM after 10 mins by LC-MS/MS analysis relative to control; format: ADME; settings: microsomes
Outline: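 Reversible inhibition test. Midazolam substrate incubated with 0.1 mg/mL human liver microsomes and 10 µM test compound for 10 min at 37 °C. Stopped with acetonitrile/water.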

CYP3A4, sequence (P08684 whole entry): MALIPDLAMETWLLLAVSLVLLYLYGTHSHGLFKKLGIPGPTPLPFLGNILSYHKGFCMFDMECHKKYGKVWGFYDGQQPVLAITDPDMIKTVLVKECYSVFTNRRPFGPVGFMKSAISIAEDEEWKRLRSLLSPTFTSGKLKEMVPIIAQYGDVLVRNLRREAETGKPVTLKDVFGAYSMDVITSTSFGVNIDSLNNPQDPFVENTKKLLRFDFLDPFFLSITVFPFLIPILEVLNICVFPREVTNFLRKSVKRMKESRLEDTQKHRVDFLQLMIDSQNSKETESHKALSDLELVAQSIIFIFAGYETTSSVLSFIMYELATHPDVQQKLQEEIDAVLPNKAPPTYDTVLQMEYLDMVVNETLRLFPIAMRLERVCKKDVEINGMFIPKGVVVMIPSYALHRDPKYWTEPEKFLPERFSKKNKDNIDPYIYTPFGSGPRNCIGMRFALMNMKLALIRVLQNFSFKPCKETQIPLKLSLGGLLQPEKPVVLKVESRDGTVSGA

Ki [1] [nM] | Ki [2] [nM] | Ki [3] [nM] | Ratio Ki (Homo sapiens [4]) | Ratio Ki (Homo sapiens [5]) | IC30 [6] [nM] | inhibition at 10 min, 10 µM (CYP3A4) [%] | Structure (SMILES)
9.1 | 44 | 50 | – | – | – | – | CS(=O)(=O)c1ccccc1CCCNCCOc1cc(F)ccc1Cl
86 | – | – | – | – | – | 12.5 | NC(=O)c1ccc2c(c1)C(NCCOc1cc(F)ccc1F)CCS2(=O)=O (stereo unspecified)
3.9 | > 120 | > 270 | – | – | 54 | 52.3 | O=S1(=O)CCC(NCCOc2cc(F)ccc2Cl)c2ccccc21 (stereo unspecified)
65 | > 120 | > 270 | – | – | – | – | Fc1ccc(Cl)c(OCCNCc2cccc(Cl)c2)c1
0.85 | 430 | 350 | 410 | 510 | 80 | 26.1 | CNc1ccc2c(c1)C(NCCOc1cc(F)ccc1F)CCS2(=O)=O (stereo unspecified)
> 94 | > 120 | > 270 | – | – | – | – | CC(NCCOc1cc(F)ccc1Cl)c1ccccc1S(C)(=O)=O (stereo unspecified)
62 | > 1200 | 1200 | 19 | > 20 | – | 26.7 | CNc1ccc2c(c1)[C@H](NCCOc1cc(F)ccc1F)CCS2(=O)=O

More lines, now with the values behind:

Structure (SMILES) | Ki [1] [nM] | Ki [2] [nM] | Ki [3] [nM] | Ratio Ki (Homo sapiens [4]) | Ratio Ki (Homo sapiens [5]) | IC30 [6] [nM] | inhibition at 10 min, 10 µM (CYP3A4) [%]
CS(=O)(=O)c1ccccc1CCNCCOc1cc(F)ccc1Cl | 8.6 | 30 | 150 | – | – | – | –
CNc1ccc2c(c1)[C@@H](NCCOc1cc(F)ccc1F)CCS2(=O)=O | 0.3 | 150 | 130 | 430 | 500 | 5.5 | 20.7
O=S1(=O)CCC(NCCOc2cc(F)ccc2F)c2cc(F)ccc21 (stereo unspecified) | 12 | – | – | – | – | – | 23.1
COc1ccc2c(c1)S(=O)(=O)CCC2NCCOc1cc(F)ccc1F (stereo unspecified) | 38 | – | – | – | – | – | 34.3
COc1ccc2c(c1)C(NCCOc1cc(F)ccc1F)CCS2(=O)=O (stereo unspecified) | 1.5 | – | – | – | – | – | 22.7
CS(=O)(=O)c1ccc(Cl)cc1CNCCOc1cc(F)ccc1Cl | 17 | 1100 | 1800 | 110 | 65 | 250 | –
COc1cccc2c1S(=O)(=O)CCC2NCCOc1cc(F)ccc1F (stereo unspecified) | 170 | – | – | – | – | – | 17.1
CS(=O)(=O)c1ccccc1CNCCOc1cc(F)ccc1Cl | 4.3 | > 120 | > 270 | – | – | 140 | –
CS(=O)(=O)c1ccc2c(c1)C(NCCOc1cc(F)ccc1F)CCS2(=O)=O (stereo unspecified) | 310 | – | – | – | – | – | 5.2
COc1cccc2c1C(NCCOc1cc(F)ccc1F)CCS2(=O)=O (stereo unspecified) | 9.5 | – | – | – | – | – | 28.6
O=S1(=O)CCC(NCCOc2cc(F)ccc2F)c2ccccc21 (stereo unspecified) | 17 | – | – | – | – | – | 26.5
O=S1(=O)CC(NCCOc2cc(F)ccc2Cl)c2ccccc21 (stereo unspecified) | > 94 | > 120 | > 270 | – | – | – | –
